From PubChem BioAssay AID588806 (The Scripps Research Institute Molecular Screening Center, 2011)

Target: Palmitoyl-protein thioesterase ABHD10, mitochondrial (Mus musculus) (UniProt Q6PE15)
Test: endogenous mouse ABHD10 activity inhibitors – cell-based, competitive gel ABPP, fluorescence, PME-1 inhibitor project, late-stage follow-up (AID 588806)
Details: BW5147 mouse T cells, in situ FP-Rh gel ABPP, 4 h, stronger effect = higher value
Summary of the method: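 test system = in situ endogenous ABHD10, murine T cells derived from BW5147 | buffer or medium = serum-free RPMI for cell treatment, homogenate at 1 mg/mL protein | doses = three test concentrations per compound, 0.25, 0.1 and 0.05 µM | timing = compound 4 h 37 °C, probe 30 min 25 °C | detection = in-gel fluorescence after SDS-PAGE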

Palmitoyl-protein thioesterase ABHD10, mitochondrial (Mus musculus), sequence (Q6PE15 whole entry, looked up): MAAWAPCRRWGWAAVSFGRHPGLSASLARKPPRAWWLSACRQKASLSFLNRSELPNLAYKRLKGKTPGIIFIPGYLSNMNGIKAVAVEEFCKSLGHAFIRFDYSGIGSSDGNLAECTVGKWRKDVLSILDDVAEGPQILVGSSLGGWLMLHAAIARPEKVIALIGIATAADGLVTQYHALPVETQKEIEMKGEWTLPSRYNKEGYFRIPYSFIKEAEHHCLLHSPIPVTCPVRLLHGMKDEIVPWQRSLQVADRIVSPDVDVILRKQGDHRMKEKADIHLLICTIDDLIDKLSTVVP

Row | inhibition (at 0.25 µM) [%] | inhibition (inhibition, at 0.05 µM) [%] | inhibition (inhibition, at 0.1 µM) [%] | SMILES
1 | 90 | 75 | 70 | CC[C@@]1(c2ccc(C)cc2)C(=O)N(C(=O)OC(C)C)N1C(=O)OC(C)C
2 | 70 | 40 | 60 | C=CCOC(=O)N1C(=O)[C@@](CC)(c2ccc(C)cc2)N1C(=O)OCC=C
3 | 90 | 60 | 80 | CCCOC(=O)N1C(=O)[C@@](CC)(c2ccc(C)cc2)N1C(=O)OCCC
